Source: ChEMBL document CHEMBL3259596, “Lactam and oxazolidinone derived potent 5-hydroxytryptamine 6 receptor antagonists” (Bioorg Med Chem Lett, 2014)

How the values were obtained:
[1] = target: T1, 5-hydroxytryptamine receptor 6 (Homo sapiens, UniProt P50406); assay: Displacement of [3H]LSD from human recombinant 5-HT6 receptor expressed in CHO-K1 cell membrane after 3 hrs by liquid scintillation counting analysis; assay type: cell membranes
Procedure, shortened: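 Membranes from CHO-K1 cells stably expressing human 5-HT6, 1.75 µg protein, preincubated with scintillation beads 30 min at 4 °C. Buffer was 50 mM Tris-HCl pH 7.4, 4 mM CaCl2, saponin, 0.1% ascorbic acid. Incubated 3 h at room temperature with 4 nM [3H]LSD (Kd 2.3 nM) over half-log dilutions. Nonspecific binding defined with 10 µM serotonin. IC50 from variable-slope fit, Ki by Cheng-Prusoff, mean of three experiments.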

[2] = target: 5-hydroxytryptamine receptor 2B (Homo sapiens, UniProt P41595); assay: Binding affinity to 5-HT2B receptor (unknown origin)
[3] = target: T1, 5-hydroxytryptamine receptor 6; assay: Antagonist activity at human 5-HT6 receptor assessed as inhibition of 5-HT-induced cAMP level treated for 10 mins prior to 5-HT challenge for 30 mins by homogeneous time-resolved fluorescent assay; assay type: functional
[4] = test system: Brain; assay: Drug uptake in rat brain at 5 mg/kg, po after 6 hrs; assay type: ADME, organism-based; set-up: dose 5 mg/kg, route oral; settings: in vivo
Procedure, shortened: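 Rats dosed orally at 5 mg/kg. Compound measured in brain 6 h after dosing.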

[5] = target: 5-hydroxytryptamine receptor 2A (Homo sapiens, UniProt P28223); assay: Binding affinity to 5-HT2A receptor (unknown origin)
[6] = target: T2, 5-hydroxytryptamine receptor 2C (Homo sapiens, UniProt P28335); assay: Binding affinity to 5-HT2C receptor (unknown origin)
T2 sequence (P28335 whole entry): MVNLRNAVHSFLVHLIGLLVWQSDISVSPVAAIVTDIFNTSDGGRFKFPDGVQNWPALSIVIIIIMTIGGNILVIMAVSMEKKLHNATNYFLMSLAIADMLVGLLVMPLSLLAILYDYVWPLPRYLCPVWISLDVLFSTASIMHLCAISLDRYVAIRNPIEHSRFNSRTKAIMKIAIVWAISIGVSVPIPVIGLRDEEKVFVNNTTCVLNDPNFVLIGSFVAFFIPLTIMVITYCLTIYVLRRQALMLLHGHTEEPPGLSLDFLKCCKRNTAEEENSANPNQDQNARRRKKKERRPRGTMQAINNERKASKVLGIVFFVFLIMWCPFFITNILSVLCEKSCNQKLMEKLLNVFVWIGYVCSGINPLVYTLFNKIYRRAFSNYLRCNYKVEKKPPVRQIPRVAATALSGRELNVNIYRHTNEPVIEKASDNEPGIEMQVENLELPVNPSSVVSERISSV

T1 sequence (P50406 whole entry): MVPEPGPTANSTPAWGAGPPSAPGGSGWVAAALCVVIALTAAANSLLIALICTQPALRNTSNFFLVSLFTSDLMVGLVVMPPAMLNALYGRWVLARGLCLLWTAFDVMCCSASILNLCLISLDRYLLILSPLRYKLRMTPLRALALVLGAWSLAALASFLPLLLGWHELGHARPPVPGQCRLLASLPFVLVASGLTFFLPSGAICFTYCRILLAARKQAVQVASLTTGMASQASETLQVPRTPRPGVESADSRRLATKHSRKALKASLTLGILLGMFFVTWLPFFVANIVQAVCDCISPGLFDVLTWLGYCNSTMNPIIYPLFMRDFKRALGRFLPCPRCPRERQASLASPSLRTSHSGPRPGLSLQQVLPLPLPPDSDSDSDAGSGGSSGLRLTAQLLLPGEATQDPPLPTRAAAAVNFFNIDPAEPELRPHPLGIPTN
Chain of 5-hydroxytryptamine receptor 2A (P28223 whole entry): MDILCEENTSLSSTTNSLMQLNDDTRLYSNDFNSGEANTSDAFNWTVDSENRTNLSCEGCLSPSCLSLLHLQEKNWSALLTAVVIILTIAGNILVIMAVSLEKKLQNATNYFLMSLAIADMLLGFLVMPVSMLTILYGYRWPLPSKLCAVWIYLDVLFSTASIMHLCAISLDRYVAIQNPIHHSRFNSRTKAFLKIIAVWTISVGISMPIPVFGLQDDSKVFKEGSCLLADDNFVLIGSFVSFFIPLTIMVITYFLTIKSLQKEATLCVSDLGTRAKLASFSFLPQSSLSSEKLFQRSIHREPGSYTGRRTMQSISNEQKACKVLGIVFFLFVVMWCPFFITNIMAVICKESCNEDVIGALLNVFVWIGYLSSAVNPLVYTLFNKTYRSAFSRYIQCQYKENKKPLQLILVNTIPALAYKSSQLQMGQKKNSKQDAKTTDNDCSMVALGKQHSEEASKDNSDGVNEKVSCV
Chain of 5-hydroxytryptamine receptor 2B (P41595 whole entry): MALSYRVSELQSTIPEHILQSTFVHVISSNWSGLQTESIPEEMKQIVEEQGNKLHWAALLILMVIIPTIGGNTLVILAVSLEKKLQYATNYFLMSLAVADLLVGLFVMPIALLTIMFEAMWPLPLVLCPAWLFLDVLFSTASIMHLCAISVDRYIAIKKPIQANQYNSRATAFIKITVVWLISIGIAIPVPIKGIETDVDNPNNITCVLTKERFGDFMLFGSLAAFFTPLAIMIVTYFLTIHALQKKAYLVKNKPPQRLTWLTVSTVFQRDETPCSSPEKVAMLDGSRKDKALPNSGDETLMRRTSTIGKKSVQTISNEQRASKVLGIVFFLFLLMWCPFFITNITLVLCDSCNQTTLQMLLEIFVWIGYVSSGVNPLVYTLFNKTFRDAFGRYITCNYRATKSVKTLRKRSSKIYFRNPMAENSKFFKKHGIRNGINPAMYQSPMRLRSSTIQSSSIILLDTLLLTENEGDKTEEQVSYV

Compound	Ki [1] [nM]	also measured
O=C1OC(c2ccccc2)CN1c1ccc2c(c1)CCNCC2 (racemic)	16	
O=C1CC(c2ccccc2)CN1c1ccc2c(c1)CNCC2 (racemic)	140	
O=C1CC(c2ccccc2)CN1c1cnc2c(N3CCCNCC3)cccc2c1 (racemic)	10	
O=C1CC(c2ccccc2)CN1c1cncc(N2CCNCC2)c1 (racemic)	4100	
Clc1ccccc1C1CCN(c2ccc3c(c2)CCNCC3)C1 (racemic)	650	
O=C1CC(c2ccccc2)CN1c1ccc2c(N3CCNCC3)ccnc2c1 (racemic)	55	
COc1ccccc1C1CN(c2ccc3c(c2)CCNCC3)C(=O)O1 (racemic)	87	
O=C1OC(c2ccccc2Cl)CN1c1ccc2c(c1)CCNC2 (racemic)	330	
O=C1CC(c2ccccc2Cl)CN1c1ccc2c(c1)CCNCC2 (racemic)	100	
O=C1CSC2(C(=O)Nc3ccccc32)N1c1ccccc1 (racemic)	5700	
O=C1CC(c2ccccc2)CN1c1cnc2c(N3CCNCC3)cccc2c1 (single isomer, unassigned; enantiomer 1)		Ki [2]: > 30000 nM; IC50 [3]: 8 nM; Drug uptake [4]: Active; Ki [5]: 3100 nM; Ki [6]: > 30000 nM
O=C1CC(c2ccccc2)CN1c1cccc(N2CCNCC2)c1 (racemic)	84	
CN1CCN(c2ncc(N3CC(c4ccccc4)CC3=O)s2)CC1 (racemic)	> 30000	
O=C1OC(c2ccccc2F)CN1c1ccc2c(c1)CCNCC2 (racemic)	15	
O=C1CCCN1c1cnc2c(N3CCNCC3)cccc2c1	4900	
O=C1OC(c2ccccc2Cl)CN1c1ccc2c(c1)CCNCC2 (racemic)	47	

More lines, in order of falling Ki [1], values ahead:

Ki [1] [nM]	Compound	also measured
1900	O=C1OC(c2ccccc2Cl)CN1c1ccc(N2CCNCC2)cc1 (racemic)	
1200	O=C1CC(c2ccccc2)CN1c1ccc2c(c1)CCCNC2 (racemic)	
240	O=C1OC(c2ccccc2Cl)CN1c1cccc(OC2CCNCC2)c1 (racemic)	
150	O=C1OC(c2ccccc2Cl)CN1c1ccc2c(c1)CNCC2 (racemic)	
140	O=C1OC(c2ccccc2Cl)CN1c1cccc(N2CCNCC2)c1 (racemic)	
88	COc1cc(OC)cc(N2C(=O)CSC23C(=O)Nc2ccccc23)c1 (racemic)	
70	O=C1CC(c2ccccc2)CN1c1cccc(C2CCNCC2)c1 (racemic)	
54	O=C1CC(c2ccccc2)CN1c1ccc2c(c1)CCNCC2 (racemic)	
48	O=C1CC(c2ccccc2)CN1c1cccc(N2CCNCC2)n1 (racemic)	
10	O=C1OC(c2cccc(Cl)c2)CN1c1ccc2c(c1)CCNCC2 (racemic)	
2.6	O=C1CC(c2ccccc2)CN1c1cnc2c(N3CCNCC3)cccc2c1 (racemic)	IC50 [3]: 15 nM
